Data taken from ChEMBL document CHEMBL1151744, “New analgesics synthetically derived from the paracetamol metabolite N-(4-hydroxyphenyl)-(5Z,8Z,11Z,14Z)-icosatetra-5,8,11,14-enamide” (J Med Chem, 2008).
Calls of active or inactive are those of the source. The rule behind the calls is not given here.

Tests used:
[1] = target: T1, Prostaglandin G/H synthase 2 (Homo sapiens) (UniProt P35354); assay: Inhibition of human recombinant cyclooxygenase 2 assessed as prostaglandin F2alpha level at 10 uM by enzyme immunoassay relative to control
T1 sequence (whole entry): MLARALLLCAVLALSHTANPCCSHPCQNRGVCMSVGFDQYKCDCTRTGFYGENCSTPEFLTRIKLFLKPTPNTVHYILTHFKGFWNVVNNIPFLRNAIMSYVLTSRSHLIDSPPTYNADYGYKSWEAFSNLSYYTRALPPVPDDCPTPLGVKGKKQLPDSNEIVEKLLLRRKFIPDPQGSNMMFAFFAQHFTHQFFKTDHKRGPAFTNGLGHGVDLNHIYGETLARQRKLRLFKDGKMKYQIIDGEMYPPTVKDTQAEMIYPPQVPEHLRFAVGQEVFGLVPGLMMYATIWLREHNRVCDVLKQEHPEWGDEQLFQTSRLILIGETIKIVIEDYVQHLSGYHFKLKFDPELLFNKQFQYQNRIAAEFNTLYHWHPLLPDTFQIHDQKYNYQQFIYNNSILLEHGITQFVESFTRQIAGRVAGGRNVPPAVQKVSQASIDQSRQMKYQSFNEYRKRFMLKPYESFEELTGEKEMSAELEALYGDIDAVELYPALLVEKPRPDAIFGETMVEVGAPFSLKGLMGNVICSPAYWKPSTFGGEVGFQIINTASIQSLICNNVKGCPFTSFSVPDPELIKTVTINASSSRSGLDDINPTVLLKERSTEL
Procedure, shortened: (§1)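 Isolated ovine COX-1 or human recombinant COX-2 was incubated with compound at 1 or 10 µM for 10 min at 37 °C. Buffer was 0.1 M Tris-HCl pH 8.0 with 5 mM EDTA and 2 mM phenol. PGH2 formed was reduced to PGF2α with stannous chloride for quantification. Ketoprofen (10 µM) served as reference; values are means of four experiments.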

[2] = target: T2, Prostaglandin G/H synthase 1 (Ovis aries) (UniProt P05979); assay: Inhibition of ovine cyclooxygenase 1 assessed as prostaglandin F2alpha level at 10 uM by enzyme immunoassay relative to control; procedure, shortened: as §1
T2 sequence (whole entry): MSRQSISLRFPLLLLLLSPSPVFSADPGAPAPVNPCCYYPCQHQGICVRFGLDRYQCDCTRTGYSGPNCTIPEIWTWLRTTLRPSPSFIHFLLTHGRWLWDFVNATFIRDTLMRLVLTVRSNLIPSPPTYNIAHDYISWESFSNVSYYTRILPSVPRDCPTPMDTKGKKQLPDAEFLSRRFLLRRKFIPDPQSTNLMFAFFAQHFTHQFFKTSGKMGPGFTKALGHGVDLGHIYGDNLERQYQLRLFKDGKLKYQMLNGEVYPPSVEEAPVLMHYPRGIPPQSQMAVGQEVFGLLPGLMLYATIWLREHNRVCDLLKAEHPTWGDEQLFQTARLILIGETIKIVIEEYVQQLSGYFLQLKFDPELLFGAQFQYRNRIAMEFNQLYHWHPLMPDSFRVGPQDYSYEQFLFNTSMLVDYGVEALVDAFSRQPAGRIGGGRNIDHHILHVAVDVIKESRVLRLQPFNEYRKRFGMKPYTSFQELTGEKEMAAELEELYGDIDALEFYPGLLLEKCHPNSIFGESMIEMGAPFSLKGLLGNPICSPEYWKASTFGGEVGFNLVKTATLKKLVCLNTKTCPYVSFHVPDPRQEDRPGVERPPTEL

[3] = tested on: Mus musculus; assay: Toxicity in C57BL/6 mouse assessed as loss of locomotor behavior at 325 mg/kg; type: organism-based; set-up: dose 325 mg/kg; conditions: in vivo
[4] = target: T3, Cannabinoid receptor 1 (Homo sapiens, UniProt P21554); assay: Displacement of [3H]CP-55940 from human recombinant CB1 receptor expressed in HEK293 cells at 10 uM; type: cell-based
T3 sequence (P21554 whole entry): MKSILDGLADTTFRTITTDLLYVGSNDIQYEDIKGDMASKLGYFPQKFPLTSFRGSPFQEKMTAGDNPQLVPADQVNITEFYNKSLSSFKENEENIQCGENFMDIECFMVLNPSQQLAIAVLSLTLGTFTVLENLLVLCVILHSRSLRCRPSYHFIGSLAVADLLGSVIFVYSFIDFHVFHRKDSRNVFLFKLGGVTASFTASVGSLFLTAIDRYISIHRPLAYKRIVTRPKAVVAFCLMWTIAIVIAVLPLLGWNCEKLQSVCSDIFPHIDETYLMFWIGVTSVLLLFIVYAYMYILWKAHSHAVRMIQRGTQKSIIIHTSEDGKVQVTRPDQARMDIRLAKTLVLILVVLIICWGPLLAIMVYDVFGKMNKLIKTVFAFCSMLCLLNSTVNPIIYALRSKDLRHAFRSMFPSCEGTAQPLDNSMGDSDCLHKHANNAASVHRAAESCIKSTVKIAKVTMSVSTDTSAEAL

[5] = target: T4, Prostaglandin G/H synthase 2 (Homo sapiens, UniProt P35354); assay: Inhibition of cyclooxygenase 2 in human whole blood assessed as prostaglandin E2 level
T4 sequence (P35354 whole entry): T1 sequence (whole entry)

[6] = target: T5, Fatty-acid amide hydrolase 1 (Rattus norvegicus) (UniProt P97612); assay: Inhibition of FAAH in rat brain membrane assessed as [14C]anandamide hydrolysis at 50 uM by scintillation counting; type: cell membranes
T5 sequence (whole entry): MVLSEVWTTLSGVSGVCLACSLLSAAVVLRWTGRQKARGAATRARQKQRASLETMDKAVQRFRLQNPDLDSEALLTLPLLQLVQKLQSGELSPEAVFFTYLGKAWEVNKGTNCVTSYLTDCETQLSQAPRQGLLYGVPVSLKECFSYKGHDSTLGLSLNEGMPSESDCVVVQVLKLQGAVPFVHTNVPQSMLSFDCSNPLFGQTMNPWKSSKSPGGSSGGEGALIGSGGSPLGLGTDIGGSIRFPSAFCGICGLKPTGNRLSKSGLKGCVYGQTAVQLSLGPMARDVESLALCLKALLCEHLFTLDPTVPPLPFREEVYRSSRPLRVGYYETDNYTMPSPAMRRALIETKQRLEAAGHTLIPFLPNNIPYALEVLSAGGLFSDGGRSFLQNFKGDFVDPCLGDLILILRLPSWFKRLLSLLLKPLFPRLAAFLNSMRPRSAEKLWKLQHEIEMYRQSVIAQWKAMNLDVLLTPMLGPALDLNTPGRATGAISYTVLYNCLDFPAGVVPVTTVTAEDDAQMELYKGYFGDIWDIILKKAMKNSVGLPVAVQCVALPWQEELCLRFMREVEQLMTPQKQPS
Procedure, shortened: (§2)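 Enzyme source was a rat brain membrane pellet resuspended in 50 mM Tris-HCl, pH 9.0, 70 µg protein per assay. It was incubated with compound (10 or 50 µM) and [14C]anandamide (10000 cpm) for 30 min at 37 °C. After CHCl3/MeOH (1:1) extraction, [14C]ethanolamine in the aqueous phase was counted by scintillation. Points were run in duplicate.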

[7] = target: T6, Cannabinoid receptor 2 (Homo sapiens, UniProt P34972); assay: Displacement of [3H]CP-55940 from human recombinant CB2 receptor expressed in HEK293 cells at 10 uM; type: cell-based
T6 sequence (P34972 whole entry): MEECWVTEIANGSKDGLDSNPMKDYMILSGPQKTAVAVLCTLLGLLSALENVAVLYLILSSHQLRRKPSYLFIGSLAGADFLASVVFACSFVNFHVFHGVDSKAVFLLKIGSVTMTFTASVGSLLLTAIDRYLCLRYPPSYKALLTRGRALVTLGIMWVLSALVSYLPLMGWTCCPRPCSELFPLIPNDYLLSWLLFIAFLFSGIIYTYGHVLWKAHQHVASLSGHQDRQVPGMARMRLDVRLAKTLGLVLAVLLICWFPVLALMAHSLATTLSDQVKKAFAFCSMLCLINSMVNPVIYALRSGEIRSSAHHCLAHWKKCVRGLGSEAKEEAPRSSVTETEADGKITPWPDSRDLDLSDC

[8] = target: Prostaglandin G/H synthase 1 (Homo sapiens, UniProt P23219); assay: Inhibition of cyclooxygenase 1 in human whole blood assessed as thromboxane B2 level; type: tissue-based
Prostaglandin G/H synthase 1, sequence (P23219 whole entry): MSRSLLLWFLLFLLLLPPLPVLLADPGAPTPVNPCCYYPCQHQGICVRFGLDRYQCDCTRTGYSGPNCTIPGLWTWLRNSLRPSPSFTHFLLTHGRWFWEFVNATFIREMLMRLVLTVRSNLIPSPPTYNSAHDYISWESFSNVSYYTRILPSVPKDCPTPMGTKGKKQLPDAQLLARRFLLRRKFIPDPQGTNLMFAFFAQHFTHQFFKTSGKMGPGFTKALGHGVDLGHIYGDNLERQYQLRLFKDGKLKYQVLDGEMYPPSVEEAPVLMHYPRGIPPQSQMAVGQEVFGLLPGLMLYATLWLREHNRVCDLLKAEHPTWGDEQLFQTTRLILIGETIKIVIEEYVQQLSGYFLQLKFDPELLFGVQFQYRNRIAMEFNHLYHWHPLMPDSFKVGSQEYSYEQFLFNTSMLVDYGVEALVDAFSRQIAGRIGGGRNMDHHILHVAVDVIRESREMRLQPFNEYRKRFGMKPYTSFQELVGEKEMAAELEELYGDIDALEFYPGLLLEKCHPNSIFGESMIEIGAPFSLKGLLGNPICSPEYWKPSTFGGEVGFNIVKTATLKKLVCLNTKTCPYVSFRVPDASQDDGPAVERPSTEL
Procedure, shortened: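 Fresh whole blood came from a healthy volunteer free of NSAIDs for 2 weeks. 1 mL aliquots received test agent in DMSO and were left to clot for 1 h at 37 °C. Serum TXB2 was measured by GC-MS/MS, in quadruplicate.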

[9] = target: T5, Fatty-acid amide hydrolase 1 (Rattus norvegicus); assay: Inhibition of FAAH in rat brain membrane assessed as [14C]anandamide hydrolysis at 10 uM by scintillation counting; type: cell membranes; procedure, shortened: as §2
[10] = target: T6, Cannabinoid receptor 2; assay: Displacement of [3H]CP-55940 from human recombinant CB2 receptor expressed in HEK293 cells; type: cell-based
Procedure, shortened: (§3)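 Membranes were from HEK-293 cells overexpressing human CB1 or CB2, with [3H]CP-55,940 as radioligand (Kd 0.18 nM CB1, 0.31 nM CB2). Test compound (1 nM-10 µM) was incubated 90 min at 30 °C. Displaced radioligand was counted by scintillation. Ki came from IC50 via Cheng-Prusoff, with triplicate points; single-concentration screens were run in duplicate.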

[11] = target: T3, Cannabinoid receptor 1; assay: Displacement of [3H]CP-55940 from human recombinant CB1 receptor expressed in HEK293 cells; type: cell-based; procedure, shortened: as §3
[12] = organism: Mus musculus; assay: Toxicity in C57BL/6 mouse assessed as loss of locomotor behavior; type: organism-based; conditions: in vivo
[13] = target: T2, Prostaglandin G/H synthase 1 (Ovis aries); assay: Inhibition of ovine cyclooxygenase 1 assessed as prostaglandin F2alpha level at 1 uM by enzyme immunoassay relative to control; procedure, shortened: as §1
[14] = tested on: Mus musculus; assay: Antinociceptive activity against formalin-induced nociceptive behavior in C57BL/6 mouse assessed as mean licking time at 5 mg/kg, ip administered 15 mins prior to formalin challenge measured upto 10 mins relative to control; type: functional; conditions: route intraperitoneal
Procedure, shortened: (§4)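 C57BL/6 mice (n = 6-8 per group) were habituated 15-20 min in an observation chamber with mirrors, then given the compound ip at 6 µL/g in PBS/DMSO. Formalin (5%, 20 µL) went into the dorsal left hind paw 15 min later. Licking of the injected paw was summed over 0-10 min (phase 1) and 15-45 min (phase 2) and expressed as % of the vehicle control. Groups were compared by t test.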

[15] = target: T1, Prostaglandin G/H synthase 2 (Homo sapiens); assay: Inhibition of human recombinant cyclooxygenase 2 assessed as prostaglandin F2alpha level at 1 uM by enzyme immunoassay relative to control; procedure, shortened: as §1
[16] = tested on: Mus musculus; assay: Antinociceptive activity against formalin-induced nociceptive behavior in C57BL/6 mouse assessed as mean licking time at 50 mg/kg, ip administered 15 mins prior to formalin challenge measured after 15 to 45 mins relative to control; type: functional; conditions: route intraperitoneal; procedure, shortened: as §4
[17] = tested on: Mus musculus; assay: Antinociceptive activity against formalin-induced nociceptive behavior in C57BL/6 mouse assessed as mean licking time at 10 mg/kg, ip administered 15 mins prior to formalin challenge measured upto 10 mins relative to control; type: functional; conditions: route intraperitoneal; procedure, shortened: as §4
[18] = tested on: Mus musculus; assay: Antinociceptive activity against formalin-induced nociceptive behavior in C57BL/6 mouse assessed as mean licking time at 10 mg/kg, ip administered 15 mins prior to formalin challenge measured after 15 to 45 mins relative to control; type: functional; conditions: route intraperitoneal; procedure, shortened: as §4
[19] = tested on: Mus musculus; assay: Antinociceptive activity against formalin-induced nociceptive behavior in C57BL/6 mouse assessed as mean licking time at 5 mg/kg, ip administered 15 mins prior to formalin challenge measured after 15 to 45 mins relative to control; type: functional; conditions: route intraperitoneal; procedure, shortened: as §4
[20] = tested on: Mus musculus; assay: Antinociceptive activity against formalin-induced nociceptive behavior in C57BL/6 mouse assessed as mean licking time at 50 mg/kg, ip administered 15 mins prior to formalin challenge measured upto 10 mins relative to control; type: functional; conditions: route intraperitoneal; procedure, shortened: as §4

CC(C(=O)O)c1cccc(C(=O)c2ccccc2)c1 (stereo not drawn)
inhibition [1]: 41%
inhibition [2]: 16%

COc1cc(NC(C)=O)ccc1O
Activity [3]: Toxic
Activity [4]: 16%
IC50 [5]: 138 µM
inhibition [6]: 8%
Activity [7]: 22%
IC50 [8]: 234 µM

CCCCC/C=C\C/C=C\C/C=C\C/C=C\CCCC(=O)Nc1ccc2[nH]ncc2c1
inhibition [9]: 1%
Ki [10]: 1 µM
inhibition [6]: 2%
Ki [11]: 0.3 µM

CC(=O)Nc1ccc2[nH]ncc2c1
inhibition [1]: 70%
Activity [12]: Non-toxic
inhibition [2]: 92%
inhibition [13]: 97%
Activity [14]: 105%
Activity [4]: 1%
inhibition [15]: 80%
IC50 [5]: 107 µM
inhibition [6]: 4%
Activity [16]: 38%
Activity [17]: 142%
Activity [7]: 12%
Activity [18]: 73%
Activity [19]: 94%
Activity [20]: 29%
Activity [8]: inactive
